Reference: ChEMBL document CHEMBL4725340, “New coumarin-benzotriazole based hybrid molecules as inhibitors of acetylcholinesterase and amyloid aggregation” (Bioorg Med Chem Lett, 2020)
The source made the active and inactive calls. The rule behind the calls is not given here.

Columns and labels:
[1] = target: T1, Acetylcholinesterase (Electrophorus electricus, UniProt O42275); test: Inhibition of electric eel AChE by Ellman's method
[2] = target: Cholinesterase (Equus caballus, UniProt P81908); test: Inhibition of equine serum BuChE by Ellman's method
Chain of Cholinesterase (P81908 whole entry): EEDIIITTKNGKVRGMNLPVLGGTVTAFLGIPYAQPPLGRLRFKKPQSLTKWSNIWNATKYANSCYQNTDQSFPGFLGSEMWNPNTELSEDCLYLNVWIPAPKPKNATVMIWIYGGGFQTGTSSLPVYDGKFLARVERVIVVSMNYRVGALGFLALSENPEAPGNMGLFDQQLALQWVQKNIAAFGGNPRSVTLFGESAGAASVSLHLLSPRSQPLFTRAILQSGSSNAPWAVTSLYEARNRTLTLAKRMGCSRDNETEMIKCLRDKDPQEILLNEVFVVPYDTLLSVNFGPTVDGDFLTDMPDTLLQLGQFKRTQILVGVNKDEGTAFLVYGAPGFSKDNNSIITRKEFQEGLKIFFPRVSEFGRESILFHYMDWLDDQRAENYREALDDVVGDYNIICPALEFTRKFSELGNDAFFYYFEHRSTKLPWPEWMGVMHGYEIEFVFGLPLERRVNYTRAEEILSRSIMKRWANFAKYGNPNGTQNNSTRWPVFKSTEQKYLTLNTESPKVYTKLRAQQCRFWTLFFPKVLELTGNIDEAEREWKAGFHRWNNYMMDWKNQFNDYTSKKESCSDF
Method in brief: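 Ellman's method with equine serum BuChE, run as for AChE; triplicate experiments; IC50 (50% inhibitory concentration) as mean ± SD of three independent experiments.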

[3] = target: Amyloid-beta precursor protein (Homo sapiens) (UniProt P05067); test: Inhibition of copper-induced amyloid beta (1 to 42) (unknown origin) aggregation at 50 uM by thioflavin T based fluorescence assay relative to control
Chain of Amyloid-beta precursor protein (Homo sapiens) (P05067 whole entry): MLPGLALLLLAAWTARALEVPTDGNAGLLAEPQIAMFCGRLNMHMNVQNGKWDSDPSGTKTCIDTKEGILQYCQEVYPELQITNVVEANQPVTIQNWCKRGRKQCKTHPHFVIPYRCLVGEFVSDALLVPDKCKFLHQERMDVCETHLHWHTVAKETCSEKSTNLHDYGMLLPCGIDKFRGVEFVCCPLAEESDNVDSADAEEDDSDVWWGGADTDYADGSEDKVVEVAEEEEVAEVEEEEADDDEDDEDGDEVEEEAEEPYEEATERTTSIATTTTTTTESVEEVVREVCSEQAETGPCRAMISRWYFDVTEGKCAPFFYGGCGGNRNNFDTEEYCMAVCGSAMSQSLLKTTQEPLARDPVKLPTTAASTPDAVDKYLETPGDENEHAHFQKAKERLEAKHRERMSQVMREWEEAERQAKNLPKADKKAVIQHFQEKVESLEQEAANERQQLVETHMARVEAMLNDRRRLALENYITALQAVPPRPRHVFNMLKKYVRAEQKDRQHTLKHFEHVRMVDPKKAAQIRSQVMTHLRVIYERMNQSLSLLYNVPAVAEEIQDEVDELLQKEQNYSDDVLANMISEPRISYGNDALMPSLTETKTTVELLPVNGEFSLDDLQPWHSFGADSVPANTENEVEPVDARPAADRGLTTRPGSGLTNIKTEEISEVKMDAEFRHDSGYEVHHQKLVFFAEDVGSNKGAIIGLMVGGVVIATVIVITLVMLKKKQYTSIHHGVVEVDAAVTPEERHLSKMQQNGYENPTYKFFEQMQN
Method in brief: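 Thioflavin T fluorescence assay of copper-mediated Aβ1-42 aggregation; test sample at 50 μM; curcumin as reference anti-amyloidogenic agent; percentage inhibition of aggregation estimated.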

[4] = target: T1, Acetylcholinesterase; test: Mixed type inhibition of electric eel AChE assessed as inhibition constant using varying levels of acetylthiocholine as substrate by reciprocal Lineweaver-Burk plot analysis
Method in brief: (§1)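 Kinetics with electric eel AChE (Ellman's method): no inhibitor plus three inhibitor concentrations, substrate varied over […] (so in the source); double-reciprocal Lineweaver-Burk plots overlaid; slope/intercept changes and intersection quadrant used to assign inhibition type; Ki calculated from the plots.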

[5] = target: Acetylcholinesterase (Electrophorus electricus) (UniProt O42275); test: Mixed type inhibition of electric eel AChE assessed as decrease in Vmax by reciprocal Lineweaver-Burk plot analysis; method in brief: as §1
Chain of Acetylcholinesterase (Electrophorus electricus) (O42275 24-633 limits assumed): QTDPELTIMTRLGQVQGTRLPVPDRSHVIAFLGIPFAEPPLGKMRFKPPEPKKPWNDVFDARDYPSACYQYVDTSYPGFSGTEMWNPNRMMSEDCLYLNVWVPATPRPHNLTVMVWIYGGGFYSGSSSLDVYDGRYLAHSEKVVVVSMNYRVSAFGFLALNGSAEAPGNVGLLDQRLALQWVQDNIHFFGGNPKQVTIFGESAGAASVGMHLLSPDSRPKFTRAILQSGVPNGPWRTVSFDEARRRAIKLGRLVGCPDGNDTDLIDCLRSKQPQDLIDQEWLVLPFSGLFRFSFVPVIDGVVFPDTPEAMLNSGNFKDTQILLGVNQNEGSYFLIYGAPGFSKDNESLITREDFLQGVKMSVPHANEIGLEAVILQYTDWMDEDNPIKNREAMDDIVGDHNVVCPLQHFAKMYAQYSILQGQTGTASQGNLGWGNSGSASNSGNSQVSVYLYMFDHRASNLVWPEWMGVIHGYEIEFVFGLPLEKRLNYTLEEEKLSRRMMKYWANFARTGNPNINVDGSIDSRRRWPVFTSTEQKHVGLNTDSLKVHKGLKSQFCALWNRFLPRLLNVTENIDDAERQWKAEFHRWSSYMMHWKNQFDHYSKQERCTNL

[6] = target: Acetylcholinesterase (Electrophorus electricus) (UniProt O42275); test: Mixed type inhibition of electric eel AChE assessed as increase in Km by reciprocal Lineweaver-Burk plot analysis; method in brief: as §1
[7] = target: Cholinesterase (Equus caballus) (UniProt P81908); test: Inhibition of equine serum BuChE at 50 to 100 uM by Ellman's method; conditions: dose microM 50-100
Chain of Cholinesterase (Equus caballus) (P81908 whole entry): as the sequence (P81908 whole entry) above
Method in brief: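 Equine serum BuChE by Ellman's method, with the test compound at two additional single concentrations, 50 and 100 μM; inhibition read at each.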

[8] = Metal chelating activity assessed as compound-Cu2+ complex formation by measuring blue shift in absorption intensity at 5 uM by UV spectra analysis
[9] = Metal chelating activity assessed as compound-Fe2+ complex formation by measuring blue shift in absorption intensity at 5 uM by UV spectra analysis
[10] = Metal chelating activity assessed as compound-Zn2+ complex formation by measuring blue shift in absorption intensity at 5 uM by UV spectra analysis
[11] = Metal chelating activity assessed as formation of Cu2+-compound complex stoichiometry ratio of 2:1 at 5 uM in presence of CuCl2 by UV spectra analysis
[12] = test system: DNA; test: Protection against Fenton reagent-induced Escherichia coli plasmid pBR322 DNA cleavage assessed as reduction in supercoiled circular DNA(1) form to open circular DNA(2) at 0.2 to 1 mM; format: nucleic-acid assay; conditions: dose mM 0.2-1
[13] = test system: DNA; test: Protection against Fenton reagent-induced Escherichia coli plasmid pBR322 DNA cleavage assessed as reduction in supercoiled circular DNA(1) form to linear circular DNA(3) at 0.2 to 1 mM; format: nucleic-acid assay; conditions: dose mM 0.2-1
[14] = test system: SH-SY5Y; test: Cytotoxicity against human SH-SY5Y cells at 0.001 to 100 uM after 24 hrs by MTT assay
[15] = Metal chelating activity assessed as compound-Mg2+ complex formation by measuring blue shift in absorption intensity at 5 uM by UV spectra analysis

T1 sequence (O42275 whole entry): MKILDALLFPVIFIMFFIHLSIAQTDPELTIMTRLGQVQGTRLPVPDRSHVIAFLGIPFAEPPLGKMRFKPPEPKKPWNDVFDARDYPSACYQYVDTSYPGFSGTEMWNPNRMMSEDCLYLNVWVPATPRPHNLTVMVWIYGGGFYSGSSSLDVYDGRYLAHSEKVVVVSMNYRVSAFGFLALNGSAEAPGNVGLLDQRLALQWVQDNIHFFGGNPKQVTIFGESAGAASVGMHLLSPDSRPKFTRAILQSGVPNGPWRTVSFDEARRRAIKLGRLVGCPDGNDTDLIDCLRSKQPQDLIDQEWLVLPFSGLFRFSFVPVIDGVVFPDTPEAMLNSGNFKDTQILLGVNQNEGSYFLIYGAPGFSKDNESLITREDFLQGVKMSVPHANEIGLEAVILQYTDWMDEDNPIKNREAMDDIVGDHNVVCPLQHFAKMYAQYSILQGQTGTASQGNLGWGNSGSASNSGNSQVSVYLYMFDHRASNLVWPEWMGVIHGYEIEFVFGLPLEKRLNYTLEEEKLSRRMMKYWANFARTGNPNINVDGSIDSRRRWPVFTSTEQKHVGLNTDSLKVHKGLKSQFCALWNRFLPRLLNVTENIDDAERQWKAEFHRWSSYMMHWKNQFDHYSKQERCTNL

SMILES | IC50 [1] | IC50 [2] | inhibition [3] | further results
O=c1cc(OCCCCn2cc(Cn3nc4ccccc4n3)nn2)c2ccccc2o1 | 2090 nM | ≥ 10 µM | < 10% | –
O=c1ccc2ccc(OCCn3cc(Cn4nnc5ccccc54)nn3)cc2o1 | 2110 nM | ≥ 10 µM | 29.4% | –
O=c1cc(OCCCCn2cc(Cn3nnc4ccccc43)nn2)c2ccccc2o1 | 234 nM | ≥ 10 µM | 22.4% | –
O=c1ccc2ccc(OCCCCCCn3cc(COn4nnc5ccccc54)nn3)cc2o1 | ≥ 10000 nM | ≥ 10 µM | < 10% | –
O=c1ccc2ccc(OCCCCCn3cc(Cn4nc5ccccc5n4)nn3)cc2o1 | ≥ 10000 nM | ≥ 10 µM | < 10% | –
O=c1ccc2ccc(OCCCn3cc(COn4nnc5ccccc54)nn3)cc2o1 | 1980 nM | ≥ 10 µM | < 10% | –
O=c1ccc2ccc(OCCCCCCn3cc(Cn4nc5ccccc5n4)nn3)cc2o1 | ≥ 10000 nM | ≥ 10 µM | < 10% | –
O=c1ccc2ccc(OCCCCn3cc(Cn4nnc5ccccc54)nn3)cc2o1 | 4330 nM | ≥ 10 µM | 11.4% | –
O=c1ccc2ccc(OCCCCCn3cc(COn4nnc5ccccc54)nn3)cc2o1 | ≥ 10000 nM | ≥ 10 µM | < 10% | –
O=c1cc(OCCCn2cc(Cn3nnc4ccccc43)nn2)c2ccccc2o1 | 59 nM | ≥ 10 µM | 34.3% | Ki [4]: 0.0417 nM; inhibition [5]: Active; inhibition [6]: Active; inhibition [7]: Active; Activity [8]: Active; Activity [9]: Active; Activity [10]: Active; Activity [11]: Active; Activity [12]: Active; Activity [13]: Active; Activity [14]: Non-Toxic; Activity [15]: inactive
O=c1cc(OCCCn2cc(COn3nnc4ccccc43)nn2)c2ccccc2o1 | 1320 nM | ≥ 10 µM | < 10% | –
O=c1ccc2ccc(OCCCCCCn3cc(Cn4nnc5ccccc54)nn3)cc2o1 | ≥ 10000 nM | ≥ 10 µM | < 10% | –
O=c1cc(OCCCn2cc(Cn3nc4ccccc4n3)nn2)c2ccccc2o1 | 1670 nM | ≥ 10 µM | < 10% | –
O=c1ccc2ccc(OCCn3cc(Cn4nc5ccccc5n4)nn3)cc2o1 | 1180 nM | ≥ 10 µM | < 10% | –
O=c1cc(OCCn2cc(COn3nnc4ccccc43)nn2)c2ccccc2o1 | 4320 nM | ≥ 10 µM | 16.2% | –
O=c1cc(OCCn2cc(Cn3nnc4ccccc43)nn2)c2ccccc2o1 | 97 nM | ≥ 10 µM | 36.7% | –

SMILES | IC50 [1] | IC50 [2] | inhibition [3] | further results
O=c1cc(OCCCCCn2cc(COn3nnc4ccccc43)nn2)c2ccccc2o1 | ≥ 10000 nM | ≥ 10 µM | < 10% | –
O=c1cc(OCCCCCCn2cc(COn3nnc4ccccc43)nn2)c2ccccc2o1 | ≥ 10000 nM | ≥ 10 µM | < 10% | –
O=c1ccc2ccc(OCCCn3cc(Cn4nc5ccccc5n4)nn3)cc2o1 | 1160 nM | ≥ 10 µM | < 10% | –
COc1cc2c(cc1OC)C(=O)C(CC1CCN(Cc3ccccc3)CC1)C2 (stereo not drawn) [DONEPEZIL] | – | – | – | Activity [14]: Non-Toxic
O=c1cc(OCCCCn2cc(COn3nnc4ccccc43)nn2)c2ccccc2o1 | 3230 nM | ≥ 10 µM | < 10% | –
O=c1ccc2ccc(OCCCn3cc(Cn4nnc5ccccc54)nn3)cc2o1 | 2920 nM | ≥ 10 µM | 15.9% | –
O=c1ccc2ccc(OCCCCn3cc(COn4nnc5ccccc54)nn3)cc2o1 | ≥ 10000 nM | ≥ 10 µM | < 10% | –
O=c1cc(OCCCCCn2cc(Cn3nnc4ccccc43)nn2)c2ccccc2o1 | 1140 nM | ≥ 10 µM | 11.4% | –
O=c1cc(OCCCCCCn2cc(Cn3nc4ccccc4n3)nn2)c2ccccc2o1 | 6230 nM | ≥ 10 µM | < 10% | –
O=c1cc(OCCCCCn2cc(Cn3nc4ccccc4n3)nn2)c2ccccc2o1 | 4810 nM | ≥ 10 µM | < 10% | –
O=c1ccc2ccc(OCCCCCn3cc(Cn4nnc5ccccc54)nn3)cc2o1 | 5430 nM | ≥ 10 µM | < 10% | –
O=c1cc(OCCCCCCn2cc(Cn3nnc4ccccc43)nn2)c2ccccc2o1 | 5420 nM | ≥ 10 µM | < 10% | –
O=c1ccc2ccc(OCCn3cc(COn4nnc5ccccc54)nn3)cc2o1 | 2010 nM | ≥ 10 µM | 11.4% | –
O=c1cc(OCCn2cc(Cn3nc4ccccc4n3)nn2)c2ccccc2o1 | 1890 nM | ≥ 10 µM | < 10% | –
O=c1ccc2ccc(OCCCCn3cc(Cn4nc5ccccc5n4)nn3)cc2o1 | 5440 nM | ≥ 10 µM | < 10% | –
